This is a sample that favours compounds with a hit; in the whole collection about 4.2% have one here.
TAAR1 antag – antagonists of human TAAR1; CHO RD-HGA16 TAAR1, Fluo-8 calcium fluorescence, antagonist; inhibition, % at 3 µM; AID 624466; Q96RJ0; 1.5% of 360,000 active;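 active = inhibition above a per-plate cutoff, the mean inhibition of test compounds on that plate plus 3 SD, cut at about 49% in these data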;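 also: 0% = DMSO plus EC80 beta-PEA response and 100% = DMSO alone without agonist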
Target sequence (Q96RJ0 whole entry, looked up): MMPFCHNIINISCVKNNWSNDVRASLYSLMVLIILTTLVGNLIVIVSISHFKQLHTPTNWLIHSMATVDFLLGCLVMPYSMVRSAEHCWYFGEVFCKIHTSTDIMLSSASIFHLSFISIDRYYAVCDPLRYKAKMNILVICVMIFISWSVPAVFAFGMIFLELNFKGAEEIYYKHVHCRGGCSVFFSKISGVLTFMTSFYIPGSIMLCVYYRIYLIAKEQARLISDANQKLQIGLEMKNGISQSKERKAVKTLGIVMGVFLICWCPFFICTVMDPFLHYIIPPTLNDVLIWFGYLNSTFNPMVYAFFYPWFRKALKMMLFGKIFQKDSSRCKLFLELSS
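Test system: RD-HGA16 CHO cells with stable hTAAR1 and Gα16 / Probe or stimulus: EC80 β-phenethylamine stimulus / Times: seeding 17-24 h prior, 75-min 37 °C, 30-min RT dye loading / Detection: Fluo-8 calcium-sensitive fluorescence / Read-out basis: % inhibition scaled between DMSO and EC80 PEA controls / Repeats: singlicate, one well per test compound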
CHO parental Ca – counter-screen: ATP calcium response change in parental CHO cells; 0.63% of 330,000 active; parental CHO-K1, ATP-induced calcium, Fluo-8 fluorescence; AID 463079; inhibition, % at 5.6 µM;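 active = inhibition above that plate's mean sample inhibition plus 3 SD, cut at about 26% in these data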;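 also: 0% = ATP-challenged DMSO wells and 100% = DMSO wells without ATP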
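Assay system – parental CHO cells · Reagent – ATP stimulus · Detection – intracellular calcium via Fluo-8 no-wash fluorescent dye · Evaluation – percent inhibition of ATP-evoked calcium rise, normalized to controls · Controls – ATP wells versus no-ATP DMSO wells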
TAAR1 ag – agonists of human TAAR1. activation, % at 3 µM. Q96RJ0. CHO RD-HGA16 TAAR1, Fluo-8 calcium fluorescence; vehicle wells 0%, saturating PEA agonist 100%. AID 624467. 0.99% of 360,000 active;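 active = activation above the mean activation of all test compounds in the run plus 3 SD, cut at about 38% in these data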
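System: CHO RD-HGA16 cells carrying human TAAR1 plus Gα16; Incubation: 17-24 h seeding, 75 min 37 °C dye, 30 min RT; Measured by: Fluo-8 fluorescence, 5 s baseline then 140 s kinetic read; Control set: DMSO and PEA EC100; Replication: single well for each compound.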
GalR3 antag – human GalR3 antagonism; HEK293 GalR3-CNG cAMP membrane potential fluorescence; galR3 body fused to GalR1 C-terminus; inhibition, % at 3 µM; 0.44% of 360,000 active;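 active = inhibition above the screen-wide average plus 3 SD, cut at about 13% in these data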;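 also: forskolin and galanin both at EC90 stimulate the cells; cAMP rise reported by CNG channel membrane potential dye signal; 0% = forskolin plus galanin with DMSO and 100% = forskolin alone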
Target sequence (O60755 1-299 limits assumed): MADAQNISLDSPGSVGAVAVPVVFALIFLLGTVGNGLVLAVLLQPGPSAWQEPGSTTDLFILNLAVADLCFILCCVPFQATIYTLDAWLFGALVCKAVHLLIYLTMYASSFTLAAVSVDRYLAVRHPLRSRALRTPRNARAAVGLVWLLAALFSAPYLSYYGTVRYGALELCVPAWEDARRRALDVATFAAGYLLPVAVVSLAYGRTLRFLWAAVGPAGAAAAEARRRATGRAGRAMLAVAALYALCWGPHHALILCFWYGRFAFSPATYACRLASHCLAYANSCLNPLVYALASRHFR
OX1R antag-1 – antagonists of human orexin 1 receptor; CHO/OX1R cells, Fluo-8 calcium fluorescence, orexin A; 0.43% of 330,000 active; inhibition, % at 5 µM; O43613;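 active = inhibition above its plate's threshold, mean inhibition of all tested compounds on the plate plus 3 SD, cut at about 37% in these data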;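 also: 0% = orexin A challenge wells and 100% = SB-334867-A antagonist wells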
OX1R antag-2 – OX1R (human) antagonism | OX1R-expressing cells, FRET antagonist read-out | inhibition, % at 6.6 µM | 1.8% of 330,000 active; in the data active = inhibition mostly above about 38%, no sharp cut-off; inactive = mostly below about 40%;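 also: 0% = agonist challenge alone and 100% = reference antagonist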
The depositor's hits bear a star; · = no result given.

SMILES | TAAR1 antag | CHO parental Ca | TAAR1 ag | GalR3 antag | OX1R antag-1 | OX1R antag-2
Cc1cccc(-n2c(C)nc3c(cnn3-c3ccc(F)cc3)c2=O)c1 | 28.8 | 35.5* | 3.3 | -5.2 | 27.8 | 53.8
CCN(CC)S(=O)(=O)c1ccc(/C=C/C(=O)O)cc1 | 14.0 | -17.4 | -1.0 | -2.6 | -17.2 | 5.5
CC(C(=O)NC1CCCC1)N(C(=O)Cn1nnc(-c2ccc(F)cc2)n1)c1ccccc1F (configuration not stated) | 51.6* | -27.7 | 19.2 | -3.2 | -16.1 | 20.3
CC(C)c1cc(C(=O)NCc2ccc(F)cc2)c(N)s1 | -8.5 | · | -0.9 | -4.5 | · | ·
Cc1ccc(SCc2c(C(=O)N/N=C/c3ccncc3)nnn2-c2nonc2N)cc1 | 49.6* | -7.2 | 12.5 | 0.1 | -10.9 | -4.2
Cc1c(Cl)cnc(NC(=O)COC(=O)c2ccc([N+](=O)[O-])s2)c1Cl | 4.7 | -14.1 | -0.3 | 2.3 | -20.2 | 62.9*
COc1cc(-c2coc3c(C(=O)NCc4ccc(OC)c(OC)c4)cccc23)ccc1O | 65.7* | · | 12.0 | -6.3 | · | ·
O[C@@H]1CN(Cc2cccs2)[C@@H](c2ccc(Cl)cc2)C[C@H]1n1cc(C2CC2)nn1 | 11.1 | · | 0.9 | -5.2 | · | ·
Nc1nc(Sc2ccc(C(F)(F)F)cc2[N+](=O)[O-])n[nH]1 | 1.0 | -3.1 | 16.2 | 1.4 | 11.9 | 14.3
Cc1cccc(Cn2cc(SCC(=O)Nc3nccs3)c3ccccc32)c1 | 8.8 | -16.9 | -1.6 | · | -20.1 | 34.2*
NS(=O)(=O)c1ccc(CCNC(=O)c2ccc3c(c2)OCO3)cc1 | -25.4 | -5.5 | 1.5 | -4.1 | -11.6 | 14.6
COc1ccc(CN(C)Cc2cc(=O)n3ccsc3n2)c(OC)c1OC | -21.7 | 0.6 | 1.4 | -7.1 | -13.2 | -2.1
CCC(=NCCc1ccc(OC)c(OC)c1)C1=C(O)CC(C)(C)CC1=O | -15.0 | -12.2 | 2.4 | -3.5 | 0.0 | 22.5
Clc1ccc(CCNc2ncnc3c2nnn3Cc2ccccc2)cc1 | -32.5 | -16.9 | 37.7* | -8.9 | -25.1 | 6.0
Cc1cccc(C)c1N/C=C/c1onc(C)c1[N+](=O)[O-] | 2.7 | -22.4 | -0.3 | -2.9 | -10.6 | 17.9
Cc1ccc(-c2nn(-c3ccccc3)cc2/C=C/C(=O)OCC(=O)NC2CC2)o1 | 32.5 | 83.2* | 16.8 | -8.0 | 76.8* | 46.3
O=C1c2ccccc2C(=O)N1c1ccc(Cl)cc1 | · | -11.7 | · | · | -7.9 | 14.2
O=C(OCCNc1nc(-c2ccccc2)nc2ccccc12)c1ccncc1 | 26.3 | -4.4 | 10.0 | -5.4 | 6.7 | 57.3*
CCOc1ccc(NC(=O)CSc2nc(C)cc(C)n2)cc1 | 0.7 | -4.3 | 6.9 | -9.8 | -11.7 | 5.6
COc1ccccc1C(=O)NCCn1ccc2ccccc21 | 0.9 | -27.3 | 9.5 | -2.8 | -0.8 | 69.8*
COc1cccc(-c2sc3ccc(OC)cc3c2C#CCCO)c1 | 18.4 | -31.4 | 11.0 | -4.1 | 10.9 | 7.0
O=C(O)CCCN1C(=O)c2ccc(Oc3cccc([N+](=O)[O-])c3)cc2C1=O | -7.2 | 6.9 | 2.4 | 1.9 | 3.8 | 56.3
Cc1c(CNCCCc2ccccc2)c(C(=O)O)c(C)n1Cc1ccccc1 | -4.6 | -33.7 | 11.0 | -6.4 | -12.8 | -1.3
CCCOC(=O)c1cccc(Nc2nc(-c3cccnc3)nc3ccccc23)c1 | 62.5* | 2.9 | 11.0 | -1.1 | 3.6 | 33.6
O=C(Nc1ccc(F)cc1)c1nn(-c2ccccc2)c(=O)cc1Cl | 21.0 | · | 5.4 | -13.8 | · | ·
SMILES | TAAR1 antag | CHO parental Ca | TAAR1 ag | GalR3 antag | OX1R antag-1 | OX1R antag-2
Cc1ccc2nc(CSc3nc(C)cc(C)c3C#N)[nH]c2c1 | 19.0 | -9.7 | 4.6 | -2.7 | -27.7 | 41.4*
CCn1c(SCC(=O)c2ccc3ccccc3c2)nnc1-c1ccco1 | 2.2 | -8.9 | 3.6 | -5.9 | -3.4 | 73.6*
CN(C(=O)COC(=O)CSc1ccc(C(N)=O)cc1[N+](=O)[O-])C1CCCCC1 | 7.5 | -2.2 | 4.2 | -6.3 | -13.4 | 47.1*
Cc1ccn2cc(-c3cccc([N+](=O)[O-])c3)nc2c1 | 15.8 | -18.2 | -1.1 | -0.9 | -24.6 | 65.5*
O=C(COc1ccccc1F)Nc1ccc(S(=O)(=O)N2CCCC2)cc1 | 13.1 | -14.9 | 2.0 | -4.2 | 2.6 | -2.0
Cc1ccc2c(c1)CCCN2S(=O)(=O)c1cccc(C(=O)Nc2ccccc2C(=O)O)c1 | -81.2 | -6.3 | -2.2 | -6.3 | -23.8 | 57.5*
CCN(Cc1ccccc1)S(=O)(=O)c1ccccc1Br | -4.2 | -15.2 | -0.8 | -7.3 | -10.2 | 28.5
Cc1ccc(-n2c(-c3ccccc3)c[n+]3c2CCc2ccccc2-3)c(C)c1 | 14.9 | 54.4* | 1.1 | -6.8 | 17.4 | 36.8
CCn1c2ccccc2c2cc([N+](=O)[O-])ccc21 | -7.4 | -29.6 | -0.2 | -3.6 | -39.1 | 21.5
COc1ccc([C@H]2CC(=O)C=C(c3ccc4ccccc4c3)C2)cc1OC | 23.8 | -27.6 | 2.9 | -4.4 | 1.1 | -0.5
O=C(c1cc2ccccc2o1)N1CCN(S(=O)(=O)c2cccs2)CC1 | 2.7 | -6.4 | 9.6 | 1.3 | -15.9 | 7.2
C[C@H]1CN([C@@H](C)CO)C(=O)c2cccc(NC(=O)Nc3ccc(C(F)(F)F)cc3)c2O[C@@H]1CN(C)Cc1ccc(Cl)c(Cl)c1 | 51.3* | -14.6 | 15.2 | -3.8 | -24.1 | 15.5
Cc1ccc(C(=O)C[n+]2cc(-c3ccc(C)cc3)n3c2CCCCC3)cc1 | 3.0 | 1.1 | 14.2 | 19.9* | 17.5 | -0.8
CCOC(=O)C1CCN(C(=O)COC(=O)c2ccc([N+](=O)[O-])o2)CC1 | -3.0 | -5.9 | 1.1 | -6.3 | -13.6 | 32.8*
Cc1ccnc(-n2c(CCN3C(=O)c4ccccc4C3=O)nc3ccccc3c2=O)c1 | 6.2 | -6.8 | 6.3 | 0.3 | -42.8 | 16.7
CCOC(=O)C1CCN(C(=O)c2c(C)oc3c2C(=O)c2ccccc2C3=O)CC1 | 26.4 | -18.2 | 2.3 | 3.2 | -33.2 | 70.3*
O=S(=O)(NC1CCCCC1)c1cccc2nsnc12 | -8.6 | -10.9 | 2.1 | 0.5 | -9.7 | 16.1
Cc1nnc(NC(=O)c2oc3ccccc3c2C)s1 | -6.0 | -10.4 | 11.4 | -0.3 | -11.0 | 48.3
Cc1nc(SCCc2nc3ccccc3[nH]2)c2oc3ccccc3c2n1 | -1.2 | -15.5 | 2.3 | -1.0 | 30.7 | 59.3*

Screens (PubChem)
